Most compounds without a hit are left out; they make up all but 1.5% or so of the library.
CCR6 antag – CCR6 receptor antagonists, primary screen, cell-based, CHO-K1, luminescence, beta-arrestin, uHTS. hit rate 0.49% among 340,000. CHO-K1 CCR6 PathHunter beta-arrestin, CCL20-stimulated. inhibition, % at 20 µM. C-C chemokine receptor type 6 (Homo sapiens), P51684. AID 493098, 2011;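 active = compounds whose inhibition of the agonist-driven luminescence signal at 20 µM reaches about 50%, limit read from the data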;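 also: cells stimulated with CCL20 at 14 nM final; plate controls were DMSO with CCL20 for no effect and DMSO without agonist for full effect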
Target sequence (P51684 whole entry, looked up): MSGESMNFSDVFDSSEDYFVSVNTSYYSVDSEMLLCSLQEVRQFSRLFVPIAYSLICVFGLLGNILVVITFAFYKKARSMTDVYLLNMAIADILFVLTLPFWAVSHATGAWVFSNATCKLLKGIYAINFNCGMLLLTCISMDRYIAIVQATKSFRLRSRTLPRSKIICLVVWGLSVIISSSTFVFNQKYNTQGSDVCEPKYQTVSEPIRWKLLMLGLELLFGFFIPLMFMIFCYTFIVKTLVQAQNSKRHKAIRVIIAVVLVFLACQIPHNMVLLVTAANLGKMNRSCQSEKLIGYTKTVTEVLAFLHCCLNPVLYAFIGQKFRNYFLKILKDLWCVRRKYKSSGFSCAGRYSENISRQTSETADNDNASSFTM
EBI2 antag – EBI2 receptor antagonists, beta-arrestin recruitment, primary screen, cell-based, luminescence, 7a,25-OHC stimulation, uHTS; 7a,25-OHC stimulated; hit rate 0.81% among 360,000; G-protein coupled receptor 183 (Homo sapiens), P32249; inhibition, % at 5 µM; in the data active = inhibition above about 38%;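 also: enzyme fragment complementation signal reports receptor beta-arrestin coupling in cells; 0% = agonist plus DMSO wells and 100% = wells without agonist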
APJ antagonist – antagonists of human apelin receptor APJ, primary screen, CHO-K1 cells, beta-arrestin complementation, luminescence. P35414. inhibition, % at 20 µM. hit rate 0.32% among 330,000. AID 2521, 2010;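 active = inhibition above about 40% at 20 µM, limit read from the data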;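 also: cells challenged with 10 nM apelin-13 agonist together with compound; plate controls were apelin-13 plus DMSO wells for no effect and DMSO wells lacking apelin-13 for full effect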
CXCR6 block – CXCR6 receptor inhibitors, primary screen, cell-based, beta-arrestin, luminescence, CHO-K1 PathHunter, 1536-well; hit rate 0.36% among 360,000; AID 602244, 2012; inhibition, % at 20 µM; C-X-C chemokine receptor type 6 (Homo sapiens), O00574; in the data active = inhibition above about 34%, passing the limit was not always enough;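 also: antagonist mode with CXCL16 agonist at 10 nM final; 0% = 10 nM CXCL16 with DMSO and 100% = unstimulated wells without agonist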
APJ ag – agonists of human apelin receptor APJ, primary screen, CHO-K1 cells, PathHunter beta-arrestin, luminescence; P35414; 0% DMSO wells, 100% apelin; activation, % at 20 µM; hit rate 0.11% among 330,000; AID 2520, 2010;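 active = activation more than six SD over the plate average, tested at 20 µM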;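 also: 0% = DMSO alone and 100% = apelin-13 at 10 nM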
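Assay system: CHO-K1 APJ beta-arrestin complementation cell line / Compound: single test compound dose, 20 µM final, 1% DMSO / Times: overnight seeding, 90 min compound at 25 °C, 1 h detection / Technique: beta-gal luminescence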
EBI2 conf – EBI2 antagonist hit retest, beta-arrestin, confirmation, cell-based, single concentration, luminescence, 7a,25-OHC stimulation | hit rate 29% among 2,400 | shares compounds with EBI2 antag | 7a,25-OHC antagonism | inhibition, % at 5 µM;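 active = inhibition of at least 50%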
EBI2 ag – EBI2 agonist activity of antagonist hits, confirmation, counter-screen for EBI2 antagonist project, cell-based, single concentration, agonist mode, luminescence; AID 652000, 2013; activation, % at 5 µM; shares compounds with EBI2 antag; EBI2-expressing cells, 60 min; 0% vehicle, 100% 7α,25-dihydroxycholesterol control; 2,400 tested, under 10 active;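 active = activation of at least 50%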
bGal counter – E. coli beta-galactosidase enzyme inhibition, confirmation, counter-screen for EBI2 antagonist project, biochemical, luminescence, single concentration; shares compounds with EBI2 antag; purified beta-galactosidase, luminescent Galacton Star, 15 min; inhibition, % at 5 µM; hit rate 1% among 2,400; AID 652176, 2013;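 active = replicate-average signal at least 3 plate SD below neutral wells, shown as high inhibition, flagging enzyme-inhibiting false positives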;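 also: 0% = DMSO wells with enzyme and 100% = wells lacking enzyme; higher means stronger loss of beta-gal luminescence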
Starred values were filed as active, the others as inactive; nt = not tested or not shown.

SMILES	CCR6 antag	EBI2 antag	APJ antagonist	CXCR6 block	APJ ag	EBI2 conf	EBI2 ag	bGal counter
COc1ccc(-c2nnc(C3CCN(S(=O)(=O)c4ccccc4)CC3)o2)cc1	0	47*	7	-5	-2	20	0	-7
CC1CCC(NC(=O)COC(=O)CCC(=O)c2ccc(Cl)s2)CC1 (configuration not stated)	11	0	1	-7	4	nt	nt	nt
Cc1c(C(=O)N2CCN(S(=O)(=O)c3ccccc3)CC2)oc2ccc(Br)cc12	9	58*	-1	1	-3	35	0	9
CCOc1ccccc1N1CCN(C(=O)c2cc3c(C)cc(C)cc3[nH]2)CC1	-1	52*	-3	-7	-2	35	0	10
O=C(/C=C/c1ccccc1)N1CCN(c2c(Cl)cccc2[N+](=O)[O-])CC1	15	95*	-2	-4	-2	91*	2	2
COC(=O)c1ccc(NC(=O)CNc2ccccc2)cc1	2	-8	-12	6	-5	nt	nt	nt
CC(=O)c1ccc(NC(=O)C(C)n2nc(-c3ccccc3)c3cc(Cl)ccc32)cc1 (configuration not stated)	0	44*	13	-7	1	7	-1	-7
CCCOc1ccc(C(=O)NNC(=S)NC(C)=O)cc1	47	4	10	23	-6	nt	nt	nt
Cc1cc(Br)ccc1OCC(=O)NNC(=O)Cc1ccccc1	22	46*	15	-8	2	25	1	3
CCOC(=O)C1(C)CCN1C(=O)COc1ccccc1 (configuration not stated)	nt	-5	nt	4	nt	nt	nt	nt
Cc1sc2nc(C3CC3)nc(N3CCN(C(=O)c4ccc(Cl)cc4)CC3)c2c1C	6	76*	4	17	0	44	1	8
O=C(NC1CCSC1=O)c1ccc(Oc2ccc(F)cc2)nc1 (configuration not stated)	2	16	3	3	0	nt	nt	nt
CC(NC(=O)CN(c1cccc(C(F)(F)F)c1)S(=O)(=O)c1ccc(Cl)c([N+](=O)[O-])c1)c1ccccc1 (configuration not stated)	-25	48*	-24	-7	0	40	-1	-11
O=C(CCCc1ccccc1)N1CCN(C2CCCCC2)CC1	3	8	11	1	-2	nt	nt	nt
COc1ccc(NC(=O)Cc2ccccc2)cn1	6	-2	0	-7	0	nt	nt	nt
Cc1ccccc1Oc1nc2c(C)cccn2c(=O)c1/C=C(\C#N)C(=O)Nc1c(C)n(C)n(-c2ccccc2)c1=O	13	65*	-15	-1	-1	61*	1	10
CCNC(=O)NC(=O)C(C)OC(=O)c1oc2ccccc2c1CSC1CCCCC1 (configuration not stated)	13	44*	6	-3	-4	35	0	2
COc1cccc(/C=C/C(=O)c2ccc(NS(=O)(=O)c3ccc(C)cc3)cc2)c1	23	62*	16	16	-3	45	0	6
COc1ccc(C(=O)c2ccc(N3CCN(C(=O)c4ccc(F)cc4)CC3)c(F)c2)cc1Br	15	65*	19	0	0	22	1	5
COc1cc(S(=O)(=O)NC2CCCCC2C)ccc1F (configuration not stated)	3	-7	17	-13	-1	nt	nt	nt
Cc1ccc(Cl)cc1N1CCN(C(=O)Cc2c(C(=O)O)[nH]c3ccccc23)CC1	0	6	11	1	-3	nt	nt	nt
COc1ccc(C2=NN(C(=O)CSc3cn(C)c4ccccc34)C(c3ccc(OC)cc3)C2)cc1 (configuration not stated)	4	84*	5	6	-4	65*	-1	-10
COC(=O)c1ccc(COC(=O)C2CCN(S(=O)(=O)c3ccc(C)c(C)c3)CC2)o1	8	2	-6	-2	-4	nt	nt	nt
Cc1cc(NC(=O)CC2CCCC2)n(-c2nc3ccccc3[nH]2)n1	22	5	14	31	-1	nt	nt	nt
CC1CCCC(C)N1C(=O)COc1ccc(F)cc1 (configuration not stated)	16	-3	8	-5	-3	nt	nt	nt
SMILES	CCR6 antag	EBI2 antag	APJ antagonist	CXCR6 block	APJ ag	EBI2 conf	EBI2 ag	bGal counter
Cc1ccc(NC(=O)c2ccc(CSc3ccccn3)cc2)cc1	2	46*	-3	0	-5	31	-1	-14
CCOC(=O)Nc1ccc(Oc2ccccc2)cc1	-31	23	-14	2	-1	nt	nt	nt
CC(C)c1ccc(Nc2ncc3c(n2)CCN(C(=O)Nc2ccc(F)c(Cl)c2)C3)cc1	nt	52*	nt	-12	nt	20	1	3
COc1ccc(S(=O)(=O)N2CCN(C(=S)NCCc3ccccc3)CC2)cc1	7	12	-44	-4	13	nt	nt	nt
COc1ccc(OCC(=O)N(C)CC2COc3ccccc3O2)cc1 (configuration not stated)	8	46*	11	4	-1	24	-1	-5
Cc1c(NC(=O)C(C)OC(=O)COc2ccc(C#N)cc2)c(=O)n(-c2ccccc2)n1C (configuration not stated)	11	2	15	4	3	nt	nt	nt
Cc1ccc2c(c1)[C@H]1[C@H](CO2)[C@H](c2ccccc2)[C@]2(C)C(=O)N(Cc3ccc(Cl)cc3)CC(=O)N12	14	48*	-2	8	-3	31	-1	-9
Nc1ccccc1NC1=CC(=O)CC(c2ccccc2)C1 (configuration not stated)	nt	nt	9	nt	-2	nt	nt	nt
COc1ccc(OC)c(NC(=O)COC(=O)C2CCCCC2)c1	10	-7	-2	-4	-3	nt	nt	nt
CC1CCN(C(=O)CCCl)c2ccccc21 (configuration not stated)	0	9	nt	-7	nt	nt	nt	nt
Cc1ccc(Cl)cc1N1CCN(C(=O)c2cc3c(=O)[nH]c4ccccc4c3n2C)CC1	10	73*	-2	-7	6	63*	0	-14
COc1cc(/C=C/c2ccc3cccc(O)c3n2)cc(Cl)c1OC	23	9	13	5	-9	nt	nt	nt
CCOc1ccc(NC(=O)CN2CCN(C3c4ccccc4-c4ccccc43)CC2)cc1	4	68*	2	-7	-4	49	0	3

Screens as filed in PubChem.
